Shown are actives, neighbours in structure and some others; about 7.2% of the full set was active somewhere.
PostGolgi yeast: phenotypic screen on post-Golgi transport, primary screen; AID 739, 2007; post-Golgi transport phenotypic cell assay; inhibition, % at 10 µM; hit rate 0.9% among 98,000;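 further: yeast cells grown in 1536-well plates; yeast grown about 18 h at 30C before absorbance read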
tolC growth inh: growth inhibitors of E. coli tolC mutant, primary screen, strain BW25113 ΔtolC::kan, 384-well. OD615. growth inhibition, % at 10 µM (by protocol). hit rate 2.2% among 65,000. AID 573, 2007;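 active means growth inhibition at or above a cutoff equal to the mean over every tested compound plus 3 SD, cut at about 60% in these data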;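 further: growth measured after 20 h incubation at 37 °C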
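Material: E. coli BW25113 ΔtolC::kan, tolC deletion mutant strain. Measure: percent growth inhibition. Schedule: 37 °C, 20 h exposure. Doses: single-point testing at 10 µM. Signal: A615 absorbance measurement. Buffer or medium: kanamycin-containing LB broth (50 µg/mL).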
PLAP act: PLAP enzyme activators, biochemical, luminescence, HTS. Alkaline phosphatase, placental type (Homo sapiens), P05187. purified PLAP enzyme, luminescent substrate read-out; stronger effect = higher value. activation fold at 20 µM. hit rate 1.2% among 96,000. AID 696, 2007; in the data active means activation fold above about 2
Target sequence (P05187 whole entry, looked up): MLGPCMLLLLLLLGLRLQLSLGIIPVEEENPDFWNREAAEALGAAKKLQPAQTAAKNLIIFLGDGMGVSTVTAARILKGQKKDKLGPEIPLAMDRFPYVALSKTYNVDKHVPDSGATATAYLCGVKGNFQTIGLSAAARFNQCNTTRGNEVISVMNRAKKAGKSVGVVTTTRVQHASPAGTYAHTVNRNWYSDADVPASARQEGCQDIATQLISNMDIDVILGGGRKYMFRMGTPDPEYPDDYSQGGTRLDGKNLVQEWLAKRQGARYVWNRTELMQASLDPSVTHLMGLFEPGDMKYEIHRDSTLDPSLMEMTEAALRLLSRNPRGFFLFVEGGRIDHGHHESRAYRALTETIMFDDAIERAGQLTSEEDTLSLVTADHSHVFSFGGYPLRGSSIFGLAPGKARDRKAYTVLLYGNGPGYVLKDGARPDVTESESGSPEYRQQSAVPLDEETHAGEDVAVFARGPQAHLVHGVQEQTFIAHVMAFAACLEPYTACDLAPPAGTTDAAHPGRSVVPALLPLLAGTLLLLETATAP
E coli WT exp: growth inhibitors of wild-type E. coli, primary screen, strain BW25113, expanded library, OD600; AID 710, 2007; growth inhibition, % at 100 µM; hit rate 0.15% among 98,000; OD600 absorbance;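 active means growth inhibition above about 50% at one test dose, limit read from the data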;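 further: growth measured after 20 h incubation at 37 °C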
PostGolgi ctrl: growth inhibition of yeast control strain, primary screen, counter-screen for post-Golgi transport modulator project; efflux-deficient yeast background strain, growth absorbance A615, 16 h; inhibition, % at 10 µM; hit rate 5% among 98,000
Large screens that a line does not name were inactive. Unless noted, no stated cut-off is given here; in the data, active means inhibition above about 30%; inactive means the rest.

COC(=O)c1[nH]c2ccc(F)cc2c1NC(=O)CCN1CCN(C(=O)c2ccco2)CC1	PostGolgi ctrl 31.8
CCC(CC)NC(=O)Cc1ccccc1OC	none (no result: tolC growth inh)
Cc1ccc(S(=O)(=O)c2nc(NCc3ccc4c(c3)OCO4)sc2Cl)cc1	PostGolgi ctrl 48.5 (no result: tolC growth inh)
O=C(O)c1nn(-c2ccc(Cl)cc2)ccc1=O	none
Cc1cccc(NS(=O)(=O)c2cc(C(=O)N3CCN(C)CC3)ccc2C)c1	PostGolgi ctrl 32.1 (no result: tolC growth inh)
Cc1[nH]nc2c1C(c1ccc(F)cc1)C1=C(CC(C)(C)CC1=O)N2 (centres undefined)	none
c1ccc(Cc2ccc(OCCn3cncn3)cc2)cc1	none
CCCC(=O)C1=C(O)C(C(=O)OC)C(C)(C)CC1=Nc1ccncc1 (centres undefined)	none
NC(=O)CSc1nc(N)c2c3c(sc2n1)CCCCC3	PostGolgi ctrl 31.0
COc1cccc(Oc2cncnc2-c2ccc(OC)cc2O)c1	PostGolgi yeast 84, PostGolgi ctrl 56
COc1cccc(NC(=O)CSCC(=O)Nc2ccccc2)c1	none (no result: tolC growth inh)
CC1CCCN(C(=S)NCCc2ccccc2)C1 (centres undefined)	PostGolgi ctrl 32 (no result: tolC growth inh)
O=[N+]([O-])c1ccc(N/N=C/c2c[nH]c3ccccc23)c(S(=O)(=O)Nc2ccc(Cl)cc2)c1	PostGolgi yeast 86.5 (no result: tolC growth inh)
O=C(c1ccc2c(=O)n3c(nc2c1)CCCCC3)N1CCN(C(c2ccccc2)c2ccccc2)CC1	none (no result: tolC growth inh)
CC1(C)NC(=O)N(CCOCCOc2ccc3ccccc3c2Br)C1=O	none (no result: tolC growth inh)
CCOc1ccc(-n2nc(C(=O)N3CCOCC3)c3ccccc3c2=O)cc1	none (no result: PostGolgi yeast, PLAP act, E coli WT exp, PostGolgi ctrl)
O=c1c2cc(F)ccc2[nH]c(=S)n1CCCN1CCOCC1	none (no result: tolC growth inh)
O=C(NCC1CCCO1)C1CC(c2ccc(Cl)c(Cl)c2)=NO1 (centres undefined)	none
O=C(CCNc1cc(Cl)cc(Cl)c1)c1ccco1	tolC growth inh 85.5
CCC(=O)OCC(=O)c1c(N)n(Cc2ccccc2)c(=O)n(C)c1=O	none
COC(=O)c1c(S(=O)(=O)NCc2ccccc2)sc(C(=O)O)c1C	none (no result: tolC growth inh)
CCC(=O)Nc1ccc(S(=O)(=O)Nc2ncccn2)cc1	PostGolgi ctrl 31.2 (no result: tolC growth inh)
CCNc1cc2oc(=O)c(CN3CCOCC3)c(C)c2cc1C	PLAP act 2
CN(C)S(=O)(=O)c1cccc(-c2nnc(SCc3ccc4c(c3)OCCO4)o2)c1	none
CCOC(=O)C1=C(N)N2C(=O)C(C)SC2=C(C(=O)OCC)C1c1ccccc1 (centres undefined)	none (no result: PLAP act)
CCCc1cc(C(=O)Nc2cccc(Cl)c2)no1	tolC growth inh 98
Cc1ccc2nsnc2c1S(=O)(=O)N1CCN(Cc2ccc3c(c2)OCO3)CC1	none
O=C1c2ccccc2C(=O)N1CCC1=CCCCC1	none (no result: tolC growth inh)
Cc1ccc(N(CC(=O)NC2CC3CCC2C3)S(C)(=O)=O)cc1C (centres undefined)	none
CC1(C)CC(=O)C2=C(C1)Oc1nc3ccccc3cc1C2C(C#N)C#N (centres undefined)	none
O=C(CN(CCO)c1ccccc1)NC12CC3CC(CC(C3)C1)C2	none
COc1ccc(CCC(=O)N2CCN(S(=O)(=O)c3ccc4ccccc4c3)CC2)cc1	PostGolgi ctrl 36.7 (no result: tolC growth inh)
O=C(C1CC1)N1CCN(C(c2ccccc2)c2ccccc2)CC1	none (no result: tolC growth inh)
COc1ccc(Cn2nnnc2C(c2cc3cc(C)ccc3[nH]c2=O)N2CCOCC2)cc1 (centres undefined)	PostGolgi ctrl 44
CCOc1cccc(-c2nn3c(-c4ccco4)nnc3s2)c1	PostGolgi ctrl 43
CCOC(=O)C(C)N1N=C(/C=C/c2ccc(OC)cc2)CCC1=O (centres undefined)	none (no result: tolC growth inh)
c1ccc2c(N3CCCCCC3)nc(-c3ccncc3)nc2c1	PostGolgi ctrl 68 (no result: tolC growth inh)
Cc1ccccc1C(=O)NNC(=O)Cc1cccc2ccccc12	PLAP act 2 (no result: tolC growth inh)
N#Cc1cc([N+](=O)[O-])cnc1NCC(O)CO (centres undefined)	none (no result: tolC growth inh)
O=C(NCC(=O)N(c1cccnc1)C(C(=O)NCc1ccco1)c1ccccc1)c1ccco1 (centres undefined)	PostGolgi yeast 39
Clc1cccc(CON/C=N/c2ncnc3sccc23)c1	PostGolgi ctrl 35 (no result: tolC growth inh)
COC(=O)c1cccc2c1-c1ccccc1/C2=N/O	PostGolgi ctrl 47
CCS(=O)(=O)N1CCC(C(=O)N2CCc3ccccc3C2)CC1	none
Cc1cccc(C(=O)N2CCN(c3ccc([N+](=O)[O-])c(NCc4ccco4)c3)CC2)c1	PostGolgi ctrl 39 (no result: tolC growth inh)
CCOC(=O)c1cnc2ccc(C)cc2c1Sc1ccccc1	PostGolgi ctrl 31 (no result: tolC growth inh)
C/C(=N\NC(=S)NC(C)C)c1ccc(-n2ccnc2)cc1	none (no result: tolC growth inh)
CCn1c(-c2ccc(C)cc2)n[nH]c1=S	none (no result: tolC growth inh)
COc1ccc(CC(=O)NC2CCN(CC(=O)Nc3ccc4c(c3)OCCO4)CC2)cc1OC	PostGolgi ctrl 37.1
O=C1CC(C(=O)NCc2ccccc2)N=C(N2CCCCC2)N1 (centres undefined)	none
Clc1ccc(-c2nn3c(Cn4cnc5ccccc54)nnc3s2)c(Cl)c1	none (no result: PostGolgi yeast, PLAP act, E coli WT exp, PostGolgi ctrl)
O=C(c1cc2ccccc2c(=O)o1)N1CCc2ccccc2C1	none
COc1cccc(NC(=O)c2ccc(CN3CCN(c4ccccc4)CC3)cc2)c1	PostGolgi yeast 37
CSc1nc(C)cc(-n2ccc(=O)[nH]c2=O)n1	none
CCC1CCCCN1S(=O)(=O)c1ccc(C(=O)Nc2nnc(-c3cccs3)o2)cc1 (centres undefined)	tolC growth inh 99 (no result: PLAP act)
COC(=O)CSc1snnc1-c1ccc(Cl)cc1Cl	none (no result: tolC growth inh)
CCOCCCNc1ncnc2c1[nH]c1ccccc12	none
Cc1cc(C)c(S(=O)(=O)c2ccccc2)c(OC(=O)c2c(Cl)cccc2Cl)n1	PostGolgi yeast 49 (no result: tolC growth inh)
CC(=O)Nc1ccc(-c2nnc(SCC(=O)NCc3ccco3)n2C)cc1	PostGolgi ctrl 33.2 (no result: tolC growth inh)
CC(=O)Nc1nc(S(=O)(=O)c2ccc(C)cc2)c(Cl)s1	none (no result: tolC growth inh)
CC(C)CNC(=O)C(=O)N/N=C/c1cccs1	none (no result: tolC growth inh)
Cn1c(=O)oc2cc(S(=O)(=O)N3CCCC(C(=O)N4CCc5ccccc5C4)C3)ccc21 (centres undefined)	PostGolgi ctrl 51
CCn1c(C(=O)N2CCc3ccccc3C2)cc2oc3ccccc3c21	PostGolgi ctrl 34 (no result: tolC growth inh)
CCOC(=O)N1CCC2(CC1)CC(=O)c1c(ccc3oc(C(=O)O)c(C)c13)O2	none
Cc1ccc(O)c(-c2cc(-c3cccc(F)c3)n[nH]2)c1	PostGolgi ctrl 70.5 (no result: tolC growth inh)
CC(=O)c1ccc(NC(=O)Nc2cccc(Cl)c2)cc1	E coli WT exp 52.0 (no result: tolC growth inh)
O=C(Nc1nnc(-c2cccs2)o1)c1cccc(C(F)(F)F)c1	PostGolgi yeast 73, tolC growth inh 100, PLAP act 2.1, E coli WT exp 57, PostGolgi ctrl 36

Compound activity as filed in PubChem BioAssay.
